This note sets out measurements from ChEMBL document CHEMBL3745692, “Novel iodoacetamido benzoheterocyclic derivatives with potent antileukemic activity are inhibitors of STAT5 phosphorylation” (Eur J Med Chem, 2016).

For one assay, the target named is Tubulin (Bos taurus, UniProt Q6B856+Q862L2+Q862F3). Kind of assay: Inhibition of bovine brain tubulin polymerization by spectrophotometry. Summed up: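 Bovine brain tubulin (10 µM) was pre-incubated with varying compound concentrations in glutamate buffer at 30 °C, then cooled to 0 °C. GTP was added ([…] final) and the mixture warmed to 30 °C. Assembly was followed by turbidity at 350 nm.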

For assay [1], the system named is K562. Kind of assay: Cell cycle arrest in human K562 cells assessed as accumulation at G1 phase at 5 uM for 24 hrs by propidium iodide staining based flow cytometry (reference value: 39.27%). Format: functional. The method in brief:
(§1)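 K562 cells were exposed to compound for 24 h. They were then washed in ice-cold PBS and resuspended at 1×10^6/mL in a hypotonic solution of propidium iodide 50 µg/mL in 0.1% sodium citrate with 0.03% NP-40. After 30 min, DNA content was read by flow cytometry as single-parameter histograms and cell cycle phase distribution (%) was modelled.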

Assay [2] deals with K562. Kind of assay: Cell cycle arrest in human K562 cells assessed as accumulation at S-phase at 5 uM for 24 hrs by propidium iodide staining based flow cytometry (reference value: 47.84%). The class given is functional. The method in brief:
as §1

Assay [3] concerns K562. Kind of assay: Induction of apoptosis in human K562 cells after 48 hrs by annexinV and propidium iodide staining based flow cytometry. Format: functional, cell-based. Particulars: K562, 48 h. Summed up:
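After 48 h drug exposure, 1×10^6 cells were washed in PBS and spun at 200×g for 5 min. They were stained with FITC-annexin V plus propidium iodide for 15 min at 20 °C and annexin V-positive cells counted by flow cytometry. Apoptosis was also scored morphologically with acridine orange/ethidium bromide, counting at least 300 cells. AC50 is the concentration inducing apoptosis in 50% of cells; mean ± SE from two to three experiments.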

Assay [4] relates to K562. Kind of assay: Antiproliferative activity against human K562 cells after 48 hrs by trypan blue dye exclusion assay. Format: functional, cell-based. Particulars: K562, 48 h.
Assay [5] has as its system K562. Kind of assay: Cell cycle arrest in human K562 cells assessed as accumulation at G2M-phase at 5 uM for 24 hrs by propidium iodide staining based flow cytometry (reference value: 12.89%). The class given is functional. The method in brief:
as §1

Assay [6] concerns the target T1, Signal transducer and activator of transcription 5A (Homo sapiens) (UniProt P42229).
T1 sequence (whole entry): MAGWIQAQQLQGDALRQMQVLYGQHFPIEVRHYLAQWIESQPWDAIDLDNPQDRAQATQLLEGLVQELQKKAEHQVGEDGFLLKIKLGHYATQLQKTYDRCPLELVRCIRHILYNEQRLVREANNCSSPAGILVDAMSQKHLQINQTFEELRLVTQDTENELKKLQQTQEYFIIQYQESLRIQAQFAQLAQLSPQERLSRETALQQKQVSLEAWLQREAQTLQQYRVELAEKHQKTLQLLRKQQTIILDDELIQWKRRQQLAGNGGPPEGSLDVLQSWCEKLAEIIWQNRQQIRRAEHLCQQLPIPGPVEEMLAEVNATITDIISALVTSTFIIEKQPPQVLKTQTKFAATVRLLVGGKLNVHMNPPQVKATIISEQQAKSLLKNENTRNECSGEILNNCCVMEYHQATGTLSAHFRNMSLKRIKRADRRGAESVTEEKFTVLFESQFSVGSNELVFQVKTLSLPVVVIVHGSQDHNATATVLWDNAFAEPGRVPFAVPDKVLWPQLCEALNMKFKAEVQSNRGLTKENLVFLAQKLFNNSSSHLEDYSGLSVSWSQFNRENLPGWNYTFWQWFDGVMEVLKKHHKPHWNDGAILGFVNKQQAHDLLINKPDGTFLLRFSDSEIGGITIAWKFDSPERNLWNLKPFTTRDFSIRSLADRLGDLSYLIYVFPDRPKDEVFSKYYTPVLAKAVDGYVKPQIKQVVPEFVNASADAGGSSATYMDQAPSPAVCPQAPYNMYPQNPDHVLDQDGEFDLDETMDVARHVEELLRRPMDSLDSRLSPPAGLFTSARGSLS
Kind of assay: Inhibition of STAT5 phosphorylation in human K562 cells at 5 uM after 24 hrs by flow cytometry (reference value: 315.56). Format: cell-based. Summed up:
(§2)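 After 24 h exposure, about 1×10^6 K562 cells were PBS-washed and fixed/permeabilised for 20 min at 4 °C. They were then stained for 30 min at 4 °C with PE-conjugated anti-pSTAT5 monoclonal antibody, with an isotype antibody as control. Median fluorescence was read by flow cytometry and compared with untreated cells stained for pSTAT5.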

Assay [7] has as its system K562. Kind of assay: Potency index, ratio IC50 of imatinib mesilate to IC50 of compound for antiprolifertive activity against human K562. Format: functional. Summed up:
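K562 cells grown in RPMI 1640 with 10% FCS at 37 °C, 5% CO2. 2×10^5 cells/mL exposed to a range of concentrations for 48 h. Viable cells counted by trypan blue exclusion, as % of control.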

For assay [8], the system named is K562. Kind of assay: Cell cycle arrest in human K562 cells assessed as accumulation at G1 phase at 0.5 uM for 24 hrs by propidium iodide staining based flow cytometry (reference value: 39.27%). Format: functional. Summed up: (§3)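 K562 cells in RPMI 1640 with 10% FCS, penicillin/streptomycin and L-glutamine, 5% CO2, 37 °C; exposed 24 h. Cells washed in ice-cold PBS, resuspended at 1×10^6/mL in hypotonic solution of propidium iodide 50 µg/mL in 0.1% sodium citrate plus 0.03% nonidet P-40 for 30 min. DNA content read as single-parameter flow cytometry histograms; phase distribution modelled.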

The test system of assay [9] is K562. Kind of assay: Cell cycle arrest in human K562 cells assessed as accumulation at G2M-phase at 0.5 uM for 24 hrs by propidium iodide staining based flow cytometry (reference value: 12.89%). Format: functional. The method in brief:
as §3

Assay [10] deals with T1, Signal transducer and activator of transcription 5A (Homo sapiens). Kind of assay: Inhibition of STAT5 phosphorylation in human K562 cells at 0.5 uM after 24 hrs by flow cytometry (reference value: 315.56). The class given is cell-based. The method in brief:
as §2

In assay [11] the test system is K562. Kind of assay: Cell cycle arrest in human K562 cells assessed as accumulation at S-phase at 0.5 uM for 24 hrs by propidium iodide staining based flow cytometry (reference value: 47.84%). Format: functional. The method in brief:
as §3

Assay [12] concerns the target T1, Signal transducer and activator of transcription 5A (Homo sapiens). Kind of assay: Inhibition of STAT5 phosphorylation in human K562 cells at 0.5 uM after 24 hrs by flow cytometry relative to control. Format: cell-based. Summed up:
as §2

Assay [13] deals with K562. Kind of assay: Potency index, ratio AC50 of imatinib mesilate to AC50 of compound for induction of apoptosis in human K562. The class given is functional. The method in brief:
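K562 cells in RPMI 1640 with 10% FCS, treated 48 h over a concentration range. Apoptosis scored morphologically after acridine orange/ethidium bromide staining (≥300 cells counted, chromatin condensation, apoptotic bodies) and by annexin V-FITC/propidium iodide flow cytometry. AC50 is the concentration giving 50% apoptotic cells, mean ± SE of 2–3 experiments.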

The subject of assay [14] is K562. Kind of assay: Cell cycle arrest in human K562 cells assessed as accumulation at G1 phase at 1 uM for 24 hrs by propidium iodide staining based flow cytometry (reference value: 39.27%). The class given is functional. Summed up:
as §1

For another assay, the species on record is Bos taurus. Kind of assay: Inhibition of [3H]colchicine binding to bovine tubulin at 5 uM by DEAE-cellulose filter method. The method in brief: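 Reaction mixtures contained 1 µM tubulin, 5 µM [3H]colchicine and 5 µM test compound. Result is given as % inhibition of colchicine binding ± SD.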
Assay [15] relates to K562. Kind of assay: Cell cycle arrest in human K562 cells assessed as accumulation at S-phase at 1 uM for 24 hrs by propidium iodide staining based flow cytometry (reference value: 47.84%). The class given is functional. The method in brief:
as §1

In assay [16] the test system is K562. Kind of assay: Cell cycle arrest in human K562 cells assessed as accumulation at G2M-phase at 1 uM for 24 hrs by propidium iodide staining based flow cytometry (reference value: 12.89%). The class given is functional. The method in brief: as §1
The target of assay [17] is T1, Signal transducer and activator of transcription 5A (Homo sapiens). Kind of assay: Inhibition of STAT5 phosphorylation in human K562 cells at 1 uM after 24 hrs by flow cytometry (reference value: 315.56). Format: cell-based. Summed up: as §2

As for `O=C(CI)Nc1c(C(=O)c2ccccc2)oc2ccccc12`, the IC50 against Tubulin is over 20 µM; with K562 [4], 1000 nM. Besides, the figures for the Activity with K562 [1], with K562 [2] and with K562 [5] were 68.32%, 20.28% and 11.4%, respectively. This compound also showed an AC50 with K562 [3] of 5900 nM. In addition, the Flu intensity in assay [6] was determined as 103.

With `COc1cc2oc(C(=O)c3cc(OC)c(OC)c(OC)c3)c(C)c2cc1NC(=O)CI`, the “Ratio IC50” value in the assay with K562 [7] came to 3.1; in the assay with K562 [13] it was 2.7. In addition, the Activity in the assay on K562 [8] was 35.78%; with K562 [9] it was 28.76%; with K562 [11], 35.47%. The AC50 with K562 [3] was 250 nM. The compound also returned an IC50 in the assay on K562 [4] of 70 nM. This compound also displayed a Flu intensity in assay [10] of 176. The compound also gave an inhibition in assay [12] of 44%.

Turning to `COc1cc(C(=O)c2sc3c(C)cccc3c2NC(=O)CI)cc(OC)c1OC`, the half-inhibitory concentration (IC50) is 1.1 µM on Tubulin and 400 nM in the assay on K562 [4]. For the same compound, the Activity came to 79.88% in the assay with K562 [14], 17.13% in the assay with K562 [15] and 2.99% in the assay with K562 [16]. Besides, the inhibition in the assay filed under Bos taurus was determined as 65%. In the assay on K562 [3], the AC50 is 2800 nM. Moreover, the Flu intensity in [17] is 45.2.
